Results as given in ChEMBL document CHEMBL2346557 (Bioorg Med Chem, 2013).
Values after ≈ are worked out from the molar mass of the structure shown.

How the values were obtained:
[1] = Metabolic stability in mouse liver microsomes assessed as compound remaining at 2 uM measured at 1 hr; assay type: ADME, Microsome; details: read-out: Stability
Procedure, shortened: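 Liver microsomes (human, or male monkey, dog, rat or mouse) at 0.5 mg/mL final with 2 µM compound, 5 mM MgCl2 and 5 mM PBS. The reaction was started with 1 mM NADPH and run at 37 °C. Verapamil was the positive control; water replaced NADPH in the negative control. Read-out was percent parent remaining at 1 h.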

[2] = Metabolic stability in rat liver microsomes assessed as compound ramaining at 2 uM measured at 1 hr; assay type: ADME, Microsome; details: read-out: Stability
Procedure, shortened: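 Rat liver microsomes at 0.5 mg/mL final, with 5 mM MgCl2 and 5 mM PBS. The reaction was started with 1 mM NADPH final and run at 37 °C. The negative control used water in place of NADPH; verapamil was the positive control. Read-out was % parent remaining at 1 h.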

Caco-2 = assay: Apparent permeability from apical to basolateral side of human Caco2 cells; assay type: ADME, cell-based
Procedure, shortened: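 Caco-2 monolayer permeability measured in the apical-to-basolateral direction and reported as Papp (10−6 cm/s); the efflux ratio was also determined.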

[3] = Volume of distribution at steady state in beagle dog at 10 mg/kg, iv; assay type: ADME, organism-based, Canis lupus familiaris; design: dose 10 mg/kg, route intravenous; details: in vivo, read-out: Vdss
Rattus norvegicus [4] = assay: Total unbound Cmax in Sprague-Dawley rat at 50 mg/kg, po; assay type: ADME, organism-based; design: dose 50 mg/kg, route oral; details: in vivo
Procedure, shortened: (§1)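 Sprague–Dawley rats (n = 3) were dosed orally with an emulsion in 30% Labrafil. Blood was sampled from 0 to 24 h (0, 5, 15, 30 min; 1, 2, 4, 8, 24 h). Bioavailability was derived against the IV arm.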

[5] = Mean residence time in CD1 mouse at 10 mg/kg, iv; assay type: ADME, organism-based; design: dose 10 mg/kg, route intravenous; details: in vivo
Procedure, shortened: (§2)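 CD1 mice (n = 3 per compound) given 10 mg/kg as a single tail-vein injection in a pH 7.0 solution of 10% ethanol plus PEG400 (some compounds also with 10% DMSO). Blood was sampled at 0, 5, 15 and 30 min and 1, 2, 4, 8 and 24 h. Parameters were derived from the plasma concentration–time profiles.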

Rattus norvegicus [6] = assay: Total unbound AUC (0 to infinity) in Sprague-Dawley rat at 10 mg/kg, iv; assay type: ADME, organism-based; design: dose 10 mg/kg, route intravenous; details: in vivo
[7] = Terminal half life in CD1 mouse at 50 mg/kg, po; assay type: ADME, organism-based; design: dose 50 mg/kg, route oral; details: in vivo, read-out: beta t1/2 (converted)
Procedure, shortened: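 CD1 mice (n = 3 per compound) were dosed orally at 50 mg/kg as an aqueous emulsion in 30% Labrafil. Blood was drawn at 0, 5, 15 and 30 min and 1, 2, 4, 8 and 24 h. Bioavailability and other parameters were calculated from the plasma profiles and compared against the intravenous arm.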

Mus musculus [8] = assay: Total unbound Cmax in CD1 mouse at 50 mg/kg, po; assay type: ADME, organism-based; design: dose 50 mg/kg, route oral; details: in vivo
Canis familiaris [9] = assay: Total unbound Cmax in beagle dog at 30 mg/kg, po; assay type: ADME, organism-based, Canis lupus familiaris; design: dose 30 mg/kg, route oral; details: in vivo
Procedure, shortened: (§3)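 Beagles (n = 3) were given an oral emulsion in 30% Labrafil. Blood was collected at 0, 5, 15 and 30 min and at 1, 2, 4, 8 and 24 h. Bioavailability was derived relative to IV dosing.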

Mus musculus [10] = assay: Total unbound Cmax in CD1 mouse at 10 mg/kg, iv; assay type: ADME, organism-based; design: dose 10 mg/kg, route intravenous; details: in vivo
[11] = Terminal half life in beagle dog at 10 mg/kg, iv; assay type: ADME, organism-based, Canis lupus familiaris; design: dose 10 mg/kg, route intravenous; details: in vivo, read-out: beta t1/2 (converted)
Cytochrome P450 2D6 = Cytochrome P450 2D6 (Homo sapiens, UniProt P10635); assay: Inhibition of CYP2D6 (unknown origin); assay type: ADME
C2C12 = assay: Cytotoxicity against mouse C2C12 cells assessed as cell viability at 0.01 to 100 ug/mL after 24 hrs by MTT assay; assay type: cell-based; details: c2c12, 24 h
Procedure, shortened: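 MTT viability run on C2C12 cells grown and treated alongside the NF-κB reporter plates, with drug at 0.01–100 µg/ml and DMSO vehicle. Viability is expressed as percent of untreated cells. A one-way repeated-measures ANOVA tested for a concentration effect.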

[12] = Volume of distribution at steady state in Sprague-Dawley rat at 10 mg/kg, iv; assay type: ADME, organism-based; design: dose 10 mg/kg, route intravenous; details: in vivo, read-out: Vdss
[13] = Terminal half life in Sprague-Dawley rat at 10 mg/kg, iv; assay type: ADME, organism-based; design: dose 10 mg/kg, route intravenous; details: in vivo, read-out: beta t1/2 (converted)
[14] = Solubility of the compound; assay type: physicochemical
[15] = Tmax in CD1 mouse at 10 mg/kg, iv; assay type: ADME, organism-based; design: dose 10 mg/kg, route intravenous; details: in vivo; procedure, shortened: as §2
[16] = molecular target: T1, Glucocorticoid receptor (Mus musculus) (UniProt P06537); assay: Induction of glucocorticoid receptor nuclear translocation in mouse C2C12 cells at 1 x 10^-5 to 1.69 x 10^-10 M by chemiluminescence assay relative to control; assay type: cell-based
T1 sequence (whole entry): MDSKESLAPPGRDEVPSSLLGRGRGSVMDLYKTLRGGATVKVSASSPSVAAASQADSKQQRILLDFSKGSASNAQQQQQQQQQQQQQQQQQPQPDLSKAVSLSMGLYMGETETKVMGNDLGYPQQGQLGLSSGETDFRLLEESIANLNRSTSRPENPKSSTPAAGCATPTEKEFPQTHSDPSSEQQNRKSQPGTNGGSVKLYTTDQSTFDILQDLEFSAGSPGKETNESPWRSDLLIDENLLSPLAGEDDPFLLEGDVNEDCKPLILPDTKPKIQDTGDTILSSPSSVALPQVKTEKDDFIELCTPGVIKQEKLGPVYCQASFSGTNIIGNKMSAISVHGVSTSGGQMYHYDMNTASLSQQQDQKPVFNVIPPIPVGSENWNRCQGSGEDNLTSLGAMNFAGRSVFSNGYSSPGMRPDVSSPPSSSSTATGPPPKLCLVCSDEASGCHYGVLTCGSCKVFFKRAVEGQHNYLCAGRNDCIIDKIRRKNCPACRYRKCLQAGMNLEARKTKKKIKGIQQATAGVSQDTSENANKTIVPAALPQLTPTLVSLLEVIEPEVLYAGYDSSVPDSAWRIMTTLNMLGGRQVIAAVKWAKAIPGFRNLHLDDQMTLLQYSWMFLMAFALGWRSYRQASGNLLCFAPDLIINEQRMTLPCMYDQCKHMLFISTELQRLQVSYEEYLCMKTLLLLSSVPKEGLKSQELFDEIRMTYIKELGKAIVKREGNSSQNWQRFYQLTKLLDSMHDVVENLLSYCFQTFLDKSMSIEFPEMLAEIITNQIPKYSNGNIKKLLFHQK
Procedure, shortened: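 GR nuclear translocation measured by DiscoveRx in PathHunter cells using enzyme-fragment complementation. ProLink-tagged GR recruits a nuclear steroid receptor co-activator peptide fused to the enzyme acceptor, giving a chemiluminescent signal.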

[17] = Tmax in Sprague-Dawley rat at 50 mg/kg, po; assay type: ADME, organism-based; design: dose 50 mg/kg, route oral; details: in vivo; procedure, shortened: as §1
Mus musculus [18] = assay: Total unbound AUC (0 to infinity) in CD1 mouse at 10 mg/kg, iv; assay type: ADME, organism-based; design: dose 10 mg/kg, route intravenous; details: in vivo
[19] = Tmax in beagle dog at 30 mg/kg, po; assay type: ADME, organism-based, Canis lupus familiaris; design: dose 30 mg/kg, route oral; details: in vivo; procedure, shortened: as §3
Canis familiaris [20] = assay: Total unbound AUC (0 to infinity) in beagle dog at 30 mg/kg, po; assay type: ADME, organism-based, Canis lupus familiaris; design: dose 30 mg/kg, route oral; details: in vivo; procedure, shortened: as §3

Cytochrome P450 2D6, sequence (P10635 whole entry): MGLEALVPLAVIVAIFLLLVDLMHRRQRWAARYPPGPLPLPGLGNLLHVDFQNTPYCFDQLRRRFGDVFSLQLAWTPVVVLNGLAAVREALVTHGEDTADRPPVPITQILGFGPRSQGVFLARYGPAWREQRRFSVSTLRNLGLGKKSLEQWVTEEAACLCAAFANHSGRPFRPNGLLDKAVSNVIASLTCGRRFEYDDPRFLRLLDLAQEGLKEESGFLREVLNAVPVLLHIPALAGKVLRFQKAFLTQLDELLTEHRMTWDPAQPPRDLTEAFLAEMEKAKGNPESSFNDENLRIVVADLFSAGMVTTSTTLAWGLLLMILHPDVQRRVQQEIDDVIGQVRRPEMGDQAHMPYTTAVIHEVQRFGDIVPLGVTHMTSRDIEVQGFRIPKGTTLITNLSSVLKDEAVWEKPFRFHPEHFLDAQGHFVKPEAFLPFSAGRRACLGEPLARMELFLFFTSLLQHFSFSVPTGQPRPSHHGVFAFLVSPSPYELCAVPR

remaining at 1 h, 2 µM [1]: 88.8% | remaining at 1 h, 2 µM [2]: 35.4% | Papp (Caco-2): 11.2 ×10⁻⁶ cm/s | Vd [3]: 1.93 L/kg | fCmax (Rattus norvegicus [4]): 2543 ng/mL | MRT [5]: 40 min | fAUC (Rattus norvegicus [6]): 8339 ng·h/mL | half-life [7]: 40.7 min | fCmax (Mus musculus [8]): 6787 ng/mL | fCmax (Canis familiaris [9]): 814 ng/mL | fCmax (Mus musculus [10]): 11167 ng/mL | half-life [11]: 325 min | IC50 (Cytochrome P450 2D6): > 50 µM | Vd [12]: 0.77 L/kg | half-life [13]: 34.8 min | solubility [14]: 187 µM (≈ 66.7 µg/mL) | Tmax [15]: 5 min | Activity [16]: 80.4% | Tmax [17]: 240 min | fAUC (Mus musculus [18]): 8842 ng·h/mL | Tmax [19]: 360 min | fAUC (Canis familiaris [20]): 10844 ng·h/mL
SMILES: C[C@@H]1C[C@H]2[C@@H]3CCC4=CC(=O)C=C[C@]4(C)C3=CC[C@]2(C)[C@@]1(O)C(=O)CO [VAMOROLONE]
Activity (C2C12): Non-toxic
